Screening results deposited in PubChem BioAssay by several laboratories.
This is one part of a sample in which hits are shown more often than they occur.
H69AR inhibit – blocks growth of human H69AR lung tumor cells. viability, % at 10 µM. H69AR lung tumor viability, ATP luminescence, 72 h; active compounds read low. AID 598. 85,000 compounds, 6% hits;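 active means viability at or below 40%; inactive means viability above 40%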;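 further: multidrug resistant small cell line overexpressing MRP-1 efflux transporter; 100% = mean luminescence of untreated control wells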
PTK2B oligo ant – antagonists of human Pyk2 oligomerization; Q293 cells, Pyk2 FERM NanoBiT luminescence; active compounds read low; z-score (the deposit names both 25 µM and 10 µM); 99,000 compounds, 0.83% hits; AID 1347419;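 active means Z-score of -3 or lower, scaled per plate to the spread of control and sample wells; inactive means z-score above -3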;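 further: negative z-score means lost luminescence so less FERM oligomerization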
HCT116 PTEN-null – growth suppressors of cells with PTEN tumor suppressor deletion; HCT116 PTEN-null viability, CellTiter-Glo, 60 h; active compounds read low; viability, % at 10 µM; 140,000 compounds, 1.2% hits; AID 827;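 active means viability at or below a set limit, 4 SD under the median of all tested compounds, cut at about 3.7% in these data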;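 further: PTEN knockout HCT116 line with beta catenin targeted HCT116 as companion control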
HUVEC inhibit – human endothelial cell proliferation inhibition; HUVEC proliferation, CellTiter-Glo luminescence, 72 h; active compounds read low; viability, % at 10 µM (by protocol); 86,000 compounds, 1.1% hits;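 active means viability at or below 30%; inactive means viability above 30%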;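 further: 100% = median luminescence of DMSO-only cell control wells on each plate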
HCT116 bCat-KO – beta-catenin-lacking colon tumor cell growth suppression. AID 818. 140,000 compounds, 1.5% hits. viability, % at 10 µM. HCT116 beta-catenin knockout viability, CellTiter-Glo, 60 h; active compounds read low;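 active means viability at or under a set limit, the compound median less 4 SD, cut at about 6% in these data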;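 further: 0% = Hyamine 1622 control at 20 µM and 100% = untreated cell control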
Fibroblast inh – blocks proliferation of human lung fibroblasts. LL 47 human lung fibroblast viability, ATP luminescence; active compounds read low. viability, % at 10 µM. 85,000 compounds, 1.1% hits;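 active means viability at or below 50% in the single dose screen; inactive means viability above 50%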;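 further: compound exposure lasted 72 h before the ATP readout; 100% = median luminescence of untreated cell-only wells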
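Signal: luminescent ATP detection, CellTiter-Glo; assay system: LL 47 human lung fibroblasts; input: 1,150 cells/well; incubation: overnight cell rest, 72 h compound treatment at 37 °C; measure: % viability versus median cells-only luminescence; medium: IMEM growth medium with 15% fetal bovine serum; dosing: compound addition at 0.1% DMSO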
Active calls of the source: *; nt = not tested or not shown.

SMILES | H69AR inhibit | PTK2B oligo ant | HCT116 PTEN-null | HUVEC inhibit | HCT116 bCat-KO | Fibroblast inh
Cc1nn(-c2cc(N3CCOCC3)ccc2[N+](=O)[O-])c(=O)c2ccccc12 | 101 | -1.4 | 98 | 91 | 98 | 96
O=C(NNC(=O)C1CCCO1)c1ccc(F)cc1 (stereo not drawn) | nt | nt | 95 | nt | 100 | nt
CCOC(=O)NC(NCc1ccccc1)(C(F)(F)F)C(F)(F)F | nt | nt | 89 | nt | 84 | nt
COCCOC(=O)C1=C(C)NC(=O)N(C(C)=O)C1c1ccc(Cl)cc1 (stereo not drawn) | 103 | -1.6 | 92 | 102 | 80 | 109
O=C(NCc1ccc(Cl)cc1)C(=O)NCC1OCCN1C(=O)c1cccs1 (stereo not drawn) | nt | nt | 85 | nt | 88 | nt
O=C1CN(C(=O)COc2cccc(F)c2)c2ccccc2N1 | nt | nt | 91 | nt | 96 | nt
CCCCCOP(=O)(OCCCCC)C1(NS(=O)(=O)c2ccccc2)C=CC(=O)c2ccccc21 (stereo not drawn) | 19* | -1.9 | 70 | 61 | 85 | 87
S=C(Nc1ccc2cn[nH]c2c1)Nc1ccccc1Cl | nt | nt | 100 | nt | 93 | nt
O=C(c1ccccc1)c1nn(-c2ccccc2)c2nnc(Cc3ccccc3)c(=O)n12 | 32* | -2.1 | 56 | 58 | 50 | 104
COc1ccc(Cl)cc1NC(=O)C(C)N(C)Cc1cccc(Cl)c1Cl (stereo not drawn) | nt | nt | 79 | nt | 65 | nt
COc1coc(/C=C/C(=O)O)cc1=O | nt | nt | 98 | nt | 91 | nt
Cc1cc(C)c2nc(C(F)(F)F)nc(NCCCN3CCOCC3)c2c1 | 8.9* | -1.9 | 38 | 6.4* | 23 | 51
C=COC(=O)CSc1nc(-c2cccs2)ccc1C#N | 85 | -0.24 | 77 | 83 | 96 | 102
Cc1ccc(C(=O)O/N=C(\N)c2ccc(Br)cc2)cc1C | 28* | 0.84 | 91 | 85 | 89 | 101
COc1ccc(Br)cc1CNC(C)c1ccccc1 (stereo not drawn) | nt | nt | 74 | nt | 74 | nt
O=c1oc2c(O)c(O)cc3c(=O)oc4c(O)c(O)cc1c4c23 | 16* | nt | 61 | 69 | 60 | 99
CCCCS/C(=C(/C#N)C(N)=O)c1cc2c([nH]1)CCCC2 | 5.2* | -1.2 | 23 | 69 | 20 | 67
CCCn1c(Nc2nc3ccccc3n2C)nc2ccccc21 | 3.1* | -1.5 | 2.0* | 3.0* | 2.2* | 102
O=[N+]([O-])c1ccc(-n2nnnc2-c2ccccc2)c([N+](=O)[O-])c1 | nt | nt | 0.6* | nt | 0.6* | nt
COc1ccc(S(=O)(=O)NCC(=O)N(CC(=O)NCC2CCCO2)c2cc(C)ccc2C)cc1 (stereo not drawn) | 37* | -0.1 | 120 | 105 | 104 | 95
Cc1cccc(OCCNC(=O)c2cncc(Br)c2)c1 | nt | nt | 88 | nt | 93 | nt
CC(C)CC(=O)NCCCCc1ccccc1 | nt | nt | 83 | nt | 90 | nt
CC(=O)Nc1ccc(S(=O)(=O)NCC(=O)OCc2ccccc2)cc1 | nt | 0.99 | 63 | nt | 69 | nt
COc1cc(CCC(=O)Nc2ccc(C)c(S(=O)(=O)N(C)C)c2)cc(OC)c1OC | nt | nt | 62 | nt | 70 | nt
CCN(c1cccc(C)c1)S(=O)(=O)c1cccc(C(=O)O)c1 | 114 | 1.4 | 95 | 104 | 86 | 95
SMILES | H69AR inhibit | PTK2B oligo ant | HCT116 PTEN-null | HUVEC inhibit | HCT116 bCat-KO | Fibroblast inh
CN(c1cccc(NC(=O)c2ccc(Cl)c(S(=O)(=O)Nc3ccccc3)c2)c1)S(C)(=O)=O | nt | -3.9* | 87 | nt | 87 | nt
O=C(CSc1ccc2c(c1)OCCO2)Nc1ccc(Cl)cn1 | 99 | 0.6 | 93 | 19* | 92 | 92
CCCS(=O)(=O)c1nnnn1-c1cccc(OC)c1 | 1.1* | -2.3 | 1.3* | 32 | 1.4* | 12*
O=C(CSc1nnc(COc2ccc(Cl)cc2)o1)N1c2ccccc2CCc2ccccc21 | 9.1* | -0.43 | 38 | 92 | 29 | 62
O=C(CC1C(=O)NCCN1C(=O)Nc1ccccc1)Nc1cccc(C(F)(F)F)c1 (stereo not drawn) | 47 | -3.2* | 68 | 72 | 81 | 88
O=C(NCc1ccc(C(F)(F)F)cc1)C1CC(c2c(Cl)cccc2Cl)=NO1 (stereo not drawn) | nt | nt | 80 | nt | 92 | nt
